According to ChEMBL document CHEMBL3259653, “Potent and selective inhibitors of human reticulocyte 12/15-lipoxygenase as anti-stroke therapies” (J Med Chem, 2014):
Calls of active or inactive are those of the source. The calls are words filed in the database; no cut-off is given here.

What was measured:
[1] = biological target: T1, Polyunsaturated fatty acid lipoxygenase ALOX15 (Homo sapiens, UniProt P16050); test: Inhibition of recombinant N-terminal His6-tagged human reticulocyte 12/15-lipoxygenase using arachidonic acid as substrate by UV-vis spectrometric analysis
T1 sequence (P16050 whole entry): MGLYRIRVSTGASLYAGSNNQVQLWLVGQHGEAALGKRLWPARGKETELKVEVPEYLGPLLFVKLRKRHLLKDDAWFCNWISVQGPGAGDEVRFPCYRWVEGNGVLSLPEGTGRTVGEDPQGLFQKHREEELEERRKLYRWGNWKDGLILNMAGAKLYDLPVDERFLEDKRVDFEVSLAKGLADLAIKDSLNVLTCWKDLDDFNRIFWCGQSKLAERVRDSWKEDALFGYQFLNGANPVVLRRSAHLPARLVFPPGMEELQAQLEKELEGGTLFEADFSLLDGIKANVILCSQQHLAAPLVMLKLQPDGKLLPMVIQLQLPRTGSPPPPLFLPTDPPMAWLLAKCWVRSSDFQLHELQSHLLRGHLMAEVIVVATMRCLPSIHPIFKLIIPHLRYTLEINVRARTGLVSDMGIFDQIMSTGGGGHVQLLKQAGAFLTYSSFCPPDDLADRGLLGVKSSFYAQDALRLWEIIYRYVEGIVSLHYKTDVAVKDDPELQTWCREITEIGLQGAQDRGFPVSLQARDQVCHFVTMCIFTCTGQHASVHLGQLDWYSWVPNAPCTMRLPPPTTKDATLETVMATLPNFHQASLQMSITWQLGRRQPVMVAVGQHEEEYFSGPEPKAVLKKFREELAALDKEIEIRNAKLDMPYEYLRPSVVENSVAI

[2] = biological target: T2, Prostaglandin G/H synthase 1 (Ovis aries) (UniProt P05979); test: Inhibition of ovine COX-1 using arachidonic acid as substrate assessed as consumption of oxygen at 5 uM preincubated for 5 mins followed by substrate addition by oxygen electrode-based assay relative to control
T2 sequence (whole entry): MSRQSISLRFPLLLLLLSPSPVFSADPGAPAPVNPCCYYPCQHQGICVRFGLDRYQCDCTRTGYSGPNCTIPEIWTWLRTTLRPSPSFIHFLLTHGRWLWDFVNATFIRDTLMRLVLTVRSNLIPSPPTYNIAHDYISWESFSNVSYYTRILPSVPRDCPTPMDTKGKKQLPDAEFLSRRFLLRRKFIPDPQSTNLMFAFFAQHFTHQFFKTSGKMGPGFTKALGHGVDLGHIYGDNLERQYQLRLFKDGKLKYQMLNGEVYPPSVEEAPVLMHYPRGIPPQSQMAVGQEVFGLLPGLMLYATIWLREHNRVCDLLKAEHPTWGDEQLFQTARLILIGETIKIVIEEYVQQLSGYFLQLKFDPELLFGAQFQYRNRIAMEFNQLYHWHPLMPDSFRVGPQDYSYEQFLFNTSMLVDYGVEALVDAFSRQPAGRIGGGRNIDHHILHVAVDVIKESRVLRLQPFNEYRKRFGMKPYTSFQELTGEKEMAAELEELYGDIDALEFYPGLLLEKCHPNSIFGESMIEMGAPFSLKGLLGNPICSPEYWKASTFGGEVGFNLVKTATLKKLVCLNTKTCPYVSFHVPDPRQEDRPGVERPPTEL
Procedure, shortened: (§1)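 COX-1 or COX-2 (2–5 μg) in 0.1 M Tris-HCl pH 8.0 with 5 mM EDTA, 2 mM phenol and 1 μM hematin at 37 °C. Inhibitor was preincubated 5 min, then 100 μM arachidonic acid was added. Oxygen consumption was read on an oxygen electrode, and percent inhibition was calculated against a DMSO control, with indomethacin as positive control.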

[3] = biological target: T3, Prostaglandin G/H synthase 2 (Homo sapiens) (UniProt P35354); test: Inhibition of human COX-2 using arachidonic acid as substrate assessed as consumption of oxygen at 5 uM preincubated for 5 mins followed by substrate addition by oxygen electrode-based assay relative to control; procedure, shortened: as §1
T3 sequence (whole entry): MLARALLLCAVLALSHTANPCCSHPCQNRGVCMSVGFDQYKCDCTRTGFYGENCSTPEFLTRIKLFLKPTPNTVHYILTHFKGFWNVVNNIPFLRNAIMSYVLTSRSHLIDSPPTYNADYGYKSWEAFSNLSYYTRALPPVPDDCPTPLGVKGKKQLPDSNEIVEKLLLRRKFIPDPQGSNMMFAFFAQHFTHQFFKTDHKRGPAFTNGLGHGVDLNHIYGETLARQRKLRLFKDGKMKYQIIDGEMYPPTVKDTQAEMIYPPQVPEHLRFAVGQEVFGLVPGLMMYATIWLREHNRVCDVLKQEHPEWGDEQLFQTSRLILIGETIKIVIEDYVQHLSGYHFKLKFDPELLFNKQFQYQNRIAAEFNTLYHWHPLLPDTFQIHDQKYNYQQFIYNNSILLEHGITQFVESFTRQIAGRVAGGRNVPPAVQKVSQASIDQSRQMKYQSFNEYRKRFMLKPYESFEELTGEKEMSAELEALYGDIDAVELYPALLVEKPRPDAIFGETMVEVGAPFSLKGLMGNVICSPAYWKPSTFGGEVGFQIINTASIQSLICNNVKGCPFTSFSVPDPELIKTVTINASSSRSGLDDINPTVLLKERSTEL

[4] = biological target: T4, Polyunsaturated fatty acid lipoxygenase ALOX15 (Homo sapiens) (UniProt P16050); test: Inhibition of recombinant N-terminal His6-tagged human reticulocyte 12/15-lipoxygenase using arachidonic acid as substrate at 25 uM by UV-vis spectrometric analysis relative to control
T4 sequence (whole entry): T1 sequence (P16050 whole entry)
Procedure, shortened: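 His6-tagged human 12/15-LOX, Ni-NTA purified, at 40 nM in 25 mM HEPES pH 7.5 with 0.01% Triton X-100 and 10 μM arachidonic acid, in a stirred cuvette at 22 °C. Diene formation was followed at 234 nm, and percent inhibition at 25 μM inhibitor was calculated against the DMSO control rate.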

[5] = biological target: T5, Polyunsaturated fatty acid lipoxygenase ALOX15B (Homo sapiens, UniProt O15296); test: Inhibition of N-terminal His6-tagged human epithelial 15-lipoxygenase-2 using arachidonic acid as substrate by UV-vis spectrometric analysis
T5 sequence (O15296 whole entry): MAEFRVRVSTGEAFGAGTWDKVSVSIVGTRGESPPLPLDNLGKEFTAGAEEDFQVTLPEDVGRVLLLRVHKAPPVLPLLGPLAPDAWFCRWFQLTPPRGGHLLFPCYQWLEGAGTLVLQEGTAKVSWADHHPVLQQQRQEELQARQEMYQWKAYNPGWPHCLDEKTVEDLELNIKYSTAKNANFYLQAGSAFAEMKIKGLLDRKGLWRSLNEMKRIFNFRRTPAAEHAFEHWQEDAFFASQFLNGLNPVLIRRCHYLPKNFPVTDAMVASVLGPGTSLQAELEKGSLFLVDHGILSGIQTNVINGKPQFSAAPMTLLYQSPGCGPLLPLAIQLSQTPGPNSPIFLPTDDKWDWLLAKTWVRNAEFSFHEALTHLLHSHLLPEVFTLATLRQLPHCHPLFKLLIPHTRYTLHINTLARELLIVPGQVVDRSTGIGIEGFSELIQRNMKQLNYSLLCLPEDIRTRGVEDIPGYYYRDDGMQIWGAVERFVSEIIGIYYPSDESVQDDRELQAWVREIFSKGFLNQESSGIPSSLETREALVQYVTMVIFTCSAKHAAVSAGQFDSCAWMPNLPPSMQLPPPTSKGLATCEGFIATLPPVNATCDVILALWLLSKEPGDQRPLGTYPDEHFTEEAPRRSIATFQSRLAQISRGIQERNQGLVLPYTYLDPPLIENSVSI

[6] = biological target: T6, Polyunsaturated fatty acid 5-lipoxygenase (Homo sapiens, UniProt P09917); test: Inhibition of human 5-lipoxygenase using arachidonic acid as substrate by UV-vis spectrometric analysis
T6 sequence (P09917 whole entry): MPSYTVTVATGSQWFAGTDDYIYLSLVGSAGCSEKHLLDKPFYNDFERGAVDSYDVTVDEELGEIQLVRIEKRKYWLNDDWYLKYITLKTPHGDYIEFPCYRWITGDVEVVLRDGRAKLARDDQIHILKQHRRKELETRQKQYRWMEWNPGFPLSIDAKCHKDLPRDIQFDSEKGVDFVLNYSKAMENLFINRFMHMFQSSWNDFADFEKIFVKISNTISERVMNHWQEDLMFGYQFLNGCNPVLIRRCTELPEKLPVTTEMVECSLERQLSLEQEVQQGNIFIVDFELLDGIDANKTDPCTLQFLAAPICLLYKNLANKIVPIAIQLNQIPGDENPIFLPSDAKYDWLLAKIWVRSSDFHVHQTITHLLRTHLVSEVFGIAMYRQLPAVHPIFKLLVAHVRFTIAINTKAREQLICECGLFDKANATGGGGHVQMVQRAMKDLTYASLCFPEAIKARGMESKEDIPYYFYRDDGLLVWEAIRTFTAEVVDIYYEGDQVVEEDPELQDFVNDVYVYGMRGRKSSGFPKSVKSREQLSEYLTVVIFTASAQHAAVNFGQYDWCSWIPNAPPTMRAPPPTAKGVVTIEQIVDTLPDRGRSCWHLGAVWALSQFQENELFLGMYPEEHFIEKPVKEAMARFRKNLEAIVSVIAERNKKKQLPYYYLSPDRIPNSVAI

[7] = biological target: T7, Polyunsaturated fatty acid lipoxygenase ALOX15 (Mus musculus) (UniProt P39654); test: Inhibition of 12/15-lipoxygenase in mouse HT22 cells assessed as protection against glutamate-induced cell death at 5 uM after 24 hrs by LDH release assay; format: cell-based; conditions: HT-22
T7 sequence (whole entry): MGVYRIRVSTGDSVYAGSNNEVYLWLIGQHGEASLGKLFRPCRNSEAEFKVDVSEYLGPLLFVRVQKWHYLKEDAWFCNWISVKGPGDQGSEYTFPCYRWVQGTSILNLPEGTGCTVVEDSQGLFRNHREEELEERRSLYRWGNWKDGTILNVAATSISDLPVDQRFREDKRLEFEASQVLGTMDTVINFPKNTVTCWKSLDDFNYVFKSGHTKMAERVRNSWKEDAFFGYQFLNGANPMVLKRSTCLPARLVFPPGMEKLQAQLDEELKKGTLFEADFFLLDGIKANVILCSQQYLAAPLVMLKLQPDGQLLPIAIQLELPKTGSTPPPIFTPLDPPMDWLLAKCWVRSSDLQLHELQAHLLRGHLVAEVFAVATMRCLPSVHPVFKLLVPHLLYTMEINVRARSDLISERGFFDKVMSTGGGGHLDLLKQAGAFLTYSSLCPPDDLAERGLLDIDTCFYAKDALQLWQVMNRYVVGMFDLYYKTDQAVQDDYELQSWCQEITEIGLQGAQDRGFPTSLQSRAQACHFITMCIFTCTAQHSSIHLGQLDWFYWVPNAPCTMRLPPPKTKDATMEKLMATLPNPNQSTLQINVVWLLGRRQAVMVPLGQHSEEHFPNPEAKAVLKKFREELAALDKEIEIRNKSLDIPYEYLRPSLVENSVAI
Procedure, shortened: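 HT22 mouse hippocampal cells were grown in DMEM with 10% FBS and penicillin/streptomycin, seeded at 1 × 10^4 cells/well and treated 18 h later at 50–70% confluence. Medium was exchanged for fresh medium with 5 mM glutamate plus compound or DMSO (≤0.1% final). Death was scored as percent LDH released to the medium versus the cell extract, background-subtracted.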

## CNc1nc(-c2cccc3ccccc23)ccc1C#N
[1]
  IC50: > 40 µM

## CNc1nnc(-c2cccc3ccccc23)s1
[1]
  IC50: > 40 µM

## CNc1oc(C2CCCC2)nc1C#N
[1]
  IC50: > 50 µM

## CNc1oc(-c2cccc(Cl)c2Cl)nc1C#N
[2]
  inhibition: < 10%
[3]
  inhibition: < 10%

## CC(C)Nc1oc(-c2cccc3ccccc23)nc1C#N
[1]
  IC50: > 40 µM

## N#Cc1nc(-c2cccc3ccccc23)oc1NCc1ccccc1
[1]
  IC50: > 30 µM
[4]
  Imax: < 50%

## CNc1oc(-c2ccc3ccccc3c2)nc1C#N
[4]
  Imax: < 50%

## CNc1sc(-c2cccc3ccccc23)nc1C#N
[5]
  IC50: > 50 µM
[6]
  IC50: > 50 µM
[2]
  inhibition: < 10%
[3]
  inhibition: < 10%

## N#Cc1nc(-c2cccc3ccccc23)oc1NC1COC1
[1]
  IC50: > 25 µM

## CNc1oc(-c2cccc3ccccc23)nc1C(=O)OC
[1]
  IC50: > 40 µM

## CNc1oc(-c2ccc(-c3ccccc3)cc2)nc1C#N
[7]
  inhibition: Active

## CNc1sc(-c2cccc3ccccc23)nc1C(=O)OC
[4]
  Imax: < 50%

## N#Cc1nc(-c2cccc3ccccc23)oc1Nc1ccccc1
[1]
  IC50: > 30 µM
[4]
  Imax: < 50%

## CNc1nc(C#N)c(-c2cccc3ccccc23)o1
[1]
  IC50: > 40 µM
[7]
  inhibition: inactive

## CNc1oc(-c2ccc(Cl)c(Cl)c2)nc1C#N
[2]
  inhibition: < 10%
[3]
  inhibition: < 10%

## N#Cc1nc(-c2cccc3ccccc23)oc1NC1CNC1
[1]
  IC50: > 40 µM
[7]
  inhibition: Active

## CNc1oc(-c2cccc3cnccc23)nc1C#N
[4]
  Imax: < 50%
